Data reported in ChEMBL document CHEMBL3232922, “Discovery and SAR of 6-alkyl-2,4-diaminopyrimidines as histamine H₄ receptor antagonists” (J Med Chem, 2014).
The source made the active and inactive calls. The calls are words filed in the database; no cut-off is given here.

Assays:
[1] = AUC in Balb/c mouse at 5 mg/kg, po; type: ADME, organism-based; design: dose 5 mg/kg, route oral; conditions: plasma
[2] = AUC in Balb/c mouse at 20 mg/kg, po; type: ADME, organism-based; design: dose 20 mg/kg, route oral; conditions: plasma
[3] = AUC in Sprague-Dawley rat at 50 mg/kg, po; type: ADME, organism-based; design: dose 50 mg/kg, route oral; conditions: plasma
[4] = AUC in Sprague-Dawley rat at 200 mg/kg, po; type: ADME, organism-based; design: dose 200 mg/kg, route oral; conditions: plasma
[5] = AUC in Sprague-Dawley rat at 500 mg/kg, po; type: ADME, organism-based; design: dose 500 mg/kg, route oral; conditions: plasma
[6] = Clearance in Sprague-Dawley rat at 2 mg/kg, iv; type: ADME, organism-based; design: dose 2 mg/kg, route intravenous; conditions: Sprague-Dawley, in vivo
[7] = Volume of distribution at steady state in Balb/c mouse at 2 mg/kg, iv; type: ADME, organism-based; design: dose 2 mg/kg, route intravenous; conditions: in vivo, read-out: Vdss
[8] = Volume of distribution at steady state in beagle dog at 2 mg/kg, iv; type: ADME, organism-based, Canis lupus familiaris; design: dose 2 mg/kg, route intravenous; conditions: in vivo, read-out: Vdss
[9] = Half life in Balb/c mouse at 2 mg/kg, iv; type: ADME, organism-based; design: dose 2 mg/kg, route intravenous; conditions: in vivo
[10] = Half life in Balb/c mouse at 5 mg/kg, po; type: ADME, organism-based; design: dose 5 mg/kg, route oral; conditions: in vivo
[11] = Half life in Balb/c mouse at 20 mg/kg, po; type: ADME, organism-based; design: dose 20 mg/kg, route oral; conditions: in vivo
[12] = Half life in Sprague-Dawley rat at 2 mg/kg, iv; type: ADME, organism-based; design: dose 2 mg/kg, route intravenous; conditions: Sprague-Dawley, in vivo
[13] = Half life in Sprague-Dawley rat at 10 mg/kg, po; type: ADME, organism-based; design: dose 10 mg/kg, route oral; conditions: in vivo
[14] = Half life in Sprague-Dawley rat at 50 mg/kg, po; type: ADME, organism-based; design: dose 50 mg/kg, route oral; conditions: in vivo
[15] = Half life in beagle dog at 2 mg/kg, iv; type: ADME, organism-based, Canis lupus familiaris; design: dose 2 mg/kg, route intravenous; conditions: in vivo
[16] = Half life in beagle dog at 10 mg/kg, po; type: ADME, organism-based, Canis lupus familiaris; design: dose 10 mg/kg, route oral; conditions: in vivo
[17] = Oral bioavailability in Balb/c mouse at 5 mg/kg; type: ADME, organism-based; conditions: in vivo
[18] = Oral bioavailability in Sprague-Dawley rat at 50 mg/kg; type: ADME, organism-based; conditions: in vivo
[19] = Half life in mouse liver at 5 mg/kg, po administered as single dose by LC-MS/MS analysis; type: ADME, organism-based; design: dose 5 mg/kg, route oral
How it was run: (§1)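 Mice received one oral dose of 5 mg/kg. Brain, liver and kidneys were surgically removed from three mice per time point for up to 96 h after dosing. Tissue drug levels were measured by LC–MS/MS with a lower limit of quantitation of 1 ng/g. Tmax and t1/2 are reported as means.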

[20] = Half life in mouse kidney at 5 mg/kg, po administered as single dose by LC-MS/MS analysis; type: ADME, organism-based; design: dose 5 mg/kg, route oral; how it was run: as §1
[21] = Ratio of drug level in liver to plasma in mouse at 5 mg/kg, po administered as single dose […] by LC-MS/MS analysis; type: ADME, organism-based; design: dose 5 mg/kg, route oral
[22] = Ratio of drug level in kidney to plasma in mouse at 5 mg/kg, po administered as single dose […] by LC-MS/MS analysis; type: ADME, organism-based; design: dose 5 mg/kg, route oral
[23] = Ratio of drug level in brain to plasma in mouse at 5 mg/kg, po administered as single dose […] by LC-MS/MS analysis; type: ADME, organism-based; design: dose 5 mg/kg, route oral; conditions: brain and plasma
[24] = tested on: Mus musculus; assay: Antipruritic activity against histamine-induced scratching C57/bl6 mouse model assessed as inhibition of itching at 5 to 20 mg/kg, po administered 30 mins prior to histamine challenge measured over 20 mins; type: functional, organism-based
How it was run: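 Mice (n = 6–8 per group) were dosed orally in 20% hydroxypropyl-β-cyclodextran 30 min before intradermal histamine (100 μg). Magnets were placed on the ear and the mice were put in containers above a solenoid. Scratch-specific signals were counted automatically over 20 min immediately after the histamine injection.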

[25] = tested on: Mus musculus; assay: Antiinflammatory activity against po dosed collagen-induced arthritis mouse model assessed as inhibition of clinical score; type: functional, organism-based
How it was run: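 Mouse collagen-induced arthritis model. Compound was given orally in 20% hydroxypropyl-β-cyclodextran, with eight mice per group.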

[26] = molecular target: T1, Histamine H4 receptor (Homo sapiens, UniProt Q9H3N8); assay: Displacement of [3H]histamine from human recombinant histamine H4 receptor expressed in SK-N-MC cells after 45 mins by competition binding analysis; type: cell-based
T1 sequence (Q9H3N8 whole entry): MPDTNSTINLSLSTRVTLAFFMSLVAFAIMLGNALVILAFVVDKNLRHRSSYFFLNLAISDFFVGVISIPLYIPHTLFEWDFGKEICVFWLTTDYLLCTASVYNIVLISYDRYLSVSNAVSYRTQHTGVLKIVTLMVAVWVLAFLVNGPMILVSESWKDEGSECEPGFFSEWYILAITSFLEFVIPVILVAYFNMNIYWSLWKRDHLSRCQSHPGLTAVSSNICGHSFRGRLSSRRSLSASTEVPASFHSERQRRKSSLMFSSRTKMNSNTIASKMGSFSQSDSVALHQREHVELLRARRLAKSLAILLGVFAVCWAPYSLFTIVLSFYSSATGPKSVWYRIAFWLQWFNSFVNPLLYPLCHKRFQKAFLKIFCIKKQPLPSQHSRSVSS

[27] = molecular target: T1, Histamine H4 receptor; assay: Agonist activity at human H4 receptor
[28] = molecular target: Histamine H3 receptor (Homo sapiens, UniProt Q9Y5N1); assay: Displacement of [3H]N-alpha-methylhistamine from human recombinant histamine H3 receptor expressed in SK-N-MC cells after 45 mins by competition binding analysis; type: cell-based
Chain of Histamine H3 receptor (Q9Y5N1 whole entry): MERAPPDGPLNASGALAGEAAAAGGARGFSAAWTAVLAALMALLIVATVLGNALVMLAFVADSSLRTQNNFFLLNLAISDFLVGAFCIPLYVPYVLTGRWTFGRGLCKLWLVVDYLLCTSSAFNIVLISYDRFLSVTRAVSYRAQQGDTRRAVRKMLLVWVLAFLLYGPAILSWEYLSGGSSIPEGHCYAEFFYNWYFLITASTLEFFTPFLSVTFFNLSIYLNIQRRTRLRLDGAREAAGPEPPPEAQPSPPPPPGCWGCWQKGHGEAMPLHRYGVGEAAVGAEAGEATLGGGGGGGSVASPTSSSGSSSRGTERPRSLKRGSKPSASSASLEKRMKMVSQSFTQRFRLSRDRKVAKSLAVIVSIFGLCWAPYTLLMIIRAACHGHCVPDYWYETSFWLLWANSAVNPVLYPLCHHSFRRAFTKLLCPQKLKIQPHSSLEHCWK

[29] = Permeability from apical to basolateral side in human Caco cells; type: ADME, cell-based; conditions: Caco-2, read-out: permeability
[30] = Fraction unbound in human plasma; type: ADME, cell-free
[31] = Fraction unbound in rat plasma; type: ADME, cell-free
[32] = Clearance in rat at 2 mg/kg, iv; type: ADME, organism-based; design: dose 2 mg/kg, route intravenous; conditions: in vivo
[33] = Volume of distribution at steady state in rat at 2 mg/kg, iv; type: ADME, organism-based; design: dose 2 mg/kg, route intravenous; conditions: in vivo, read-out: Vdss
[34] = Half life in rat at 10 mg/kg, po; type: ADME, organism-based; design: dose 10 mg/kg, route oral; conditions: in vivo
[35] = tested on: Mus musculus; assay: Antiinflammatory activity in po dosed Balb/c mouse assessed as inhibition of LPS-induced TNF-alpha release at plasma concentration of 5.7 nM administered 30 mins prior to LPS challenge measured after 2 hrs by ELISA; type: functional, organism-based
[36] = Antagonist activity at monkey histamine H4 receptor; design: species or system Macaca mulatta
[37] = molecular target: Histamine H4 receptor (Rattus norvegicus, UniProt Q91ZY1); assay: Antagonist activity at rat histamine H4 receptor expressed in SK-N-MC cells assessed as reduction of histamine-induced inhibition of cAMP-mediated beta-galactosidase reporter gene activity treated 10 mins prior to histamine challenge by microplate reader analysis; type: functional, cell-based; conditions: read-out: pA2 (converted)
Chain of Histamine H4 receptor (Rattus norvegicus, UniProt Q91ZY1) (Q91ZY1 whole entry): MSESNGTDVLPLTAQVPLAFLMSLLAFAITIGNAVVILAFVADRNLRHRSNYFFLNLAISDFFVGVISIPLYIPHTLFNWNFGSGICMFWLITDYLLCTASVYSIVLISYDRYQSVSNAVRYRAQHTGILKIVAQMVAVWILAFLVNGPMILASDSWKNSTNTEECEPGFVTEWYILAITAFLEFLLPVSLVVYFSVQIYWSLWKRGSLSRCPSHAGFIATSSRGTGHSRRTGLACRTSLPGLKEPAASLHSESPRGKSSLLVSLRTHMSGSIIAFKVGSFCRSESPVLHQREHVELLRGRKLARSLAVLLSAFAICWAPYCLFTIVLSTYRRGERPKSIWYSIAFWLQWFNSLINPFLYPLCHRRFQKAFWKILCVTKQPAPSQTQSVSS

[38] = Binding affinity to dog histamine H4 receptor; design: species or system Canis lupus familiaris
[39] = molecular target: Cytochrome P450 3A4 (Homo sapiens, UniProt P08684); assay: Inhibition of CYP3A4 (unknown origin) at 50 to 100 uM; type: ADME
Chain of Cytochrome P450 3A4 (P08684 whole entry): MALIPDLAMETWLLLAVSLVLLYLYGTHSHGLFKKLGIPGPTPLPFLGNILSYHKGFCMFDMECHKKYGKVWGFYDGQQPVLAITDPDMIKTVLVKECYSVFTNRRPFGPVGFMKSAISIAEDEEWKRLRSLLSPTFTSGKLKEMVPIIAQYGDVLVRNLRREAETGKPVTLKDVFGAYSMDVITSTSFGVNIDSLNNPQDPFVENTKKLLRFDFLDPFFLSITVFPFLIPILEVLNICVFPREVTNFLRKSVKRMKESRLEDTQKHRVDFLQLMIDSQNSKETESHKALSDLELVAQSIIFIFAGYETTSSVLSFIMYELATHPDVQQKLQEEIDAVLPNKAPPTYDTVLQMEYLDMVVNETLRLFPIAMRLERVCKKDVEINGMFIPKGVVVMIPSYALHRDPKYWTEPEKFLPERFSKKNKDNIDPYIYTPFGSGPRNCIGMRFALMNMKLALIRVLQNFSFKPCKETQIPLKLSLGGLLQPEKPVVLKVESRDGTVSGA

[40] = molecular target: Cytochrome P450 2D6 (Homo sapiens, UniProt P10635); assay: Inhibition of CYP2D6 (unknown origin) at 50 to 100 uM; type: ADME
Chain of Cytochrome P450 2D6 (P10635 whole entry): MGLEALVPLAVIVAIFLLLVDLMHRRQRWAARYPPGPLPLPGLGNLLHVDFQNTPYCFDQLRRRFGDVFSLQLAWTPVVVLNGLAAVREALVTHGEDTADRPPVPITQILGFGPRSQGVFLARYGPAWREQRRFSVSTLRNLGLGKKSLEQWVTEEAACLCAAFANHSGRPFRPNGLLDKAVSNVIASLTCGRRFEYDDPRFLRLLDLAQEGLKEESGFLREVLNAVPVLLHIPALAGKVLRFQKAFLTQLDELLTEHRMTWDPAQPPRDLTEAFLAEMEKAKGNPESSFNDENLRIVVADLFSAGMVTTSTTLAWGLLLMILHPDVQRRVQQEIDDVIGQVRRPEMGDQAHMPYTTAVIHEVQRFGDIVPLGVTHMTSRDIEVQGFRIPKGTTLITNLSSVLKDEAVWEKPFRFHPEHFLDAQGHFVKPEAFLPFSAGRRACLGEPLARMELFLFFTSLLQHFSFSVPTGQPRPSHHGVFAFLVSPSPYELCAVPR

[41] = Half life in human liver microsomes; type: ADME
[42] = Half life in rat liver microsomes; type: ADME
[43] = Half life in dog liver microsomes; type: ADME, Canis lupus familiaris
[44] = Half life in monkey liver microsomes; type: ADME, Macaca mulatta; conditions: rhesus monkey
[45] = Tmax in Balb/c mouse at 20 mg/kg, po; type: ADME, organism-based; design: dose 20 mg/kg, route oral; conditions: in vivo
[46] = Tmax in Sprague-Dawley rat at 50 mg/kg, po; type: ADME, organism-based; design: dose 50 mg/kg, route oral; conditions: in vivo
[47] = Tmax in Sprague-Dawley rat at 500 mg/kg, po; type: ADME, organism-based; design: dose 500 mg/kg, route oral; conditions: in vivo
[48] = Cmax in Balb/c mouse at 20 mg/kg, po; type: ADME, organism-based; design: dose 20 mg/kg, route oral; conditions: in vivo
[49] = Cmax in Sprague-Dawley rat at 50 mg/kg, po; type: ADME, organism-based; design: dose 50 mg/kg, route oral; conditions: in vivo
[50] = Cmax in Sprague-Dawley rat at 200 mg/kg, po; type: ADME, organism-based; design: dose 200 mg/kg, route oral; conditions: in vivo
[51] = Cmax in Sprague-Dawley rat at 500 mg/kg, po; type: ADME, organism-based; design: dose 500 mg/kg, route oral; conditions: in vivo
[52] = Cmax in beagle dog at 10 mg/kg, po; type: ADME, organism-based, Canis lupus familiaris; design: dose 10 mg/kg, route oral; conditions: in vivo

**Q.** Which results are given for `CC(C)c1cc(N2CC[C@@H](N)C2)nc(N)n1` [JNJ-39758979]?
**A.** AUC [1]: 9.69 µM·h; AUC [2]: 24.6 µM·h; AUC [3]: 13.4 µM·h; AUC [4]: 71.2 µM·h; AUC [5]: 184 µM·h; clearance [6]: 91.7 mL/min/kg; Vd [7]: 31 L/kg; Vd [8]: 19.9 L/kg; half-life [9]: 7.8 h; half-life [10]: 6.8 h; half-life [11]: 4.7 h; half-life [12]: 2.1 h; half-life [13]: 5.7 h; half-life [14]: 5.45 h; half-life [15]: 10.2 h; half-life [16]: 11.2 h; bioavailability [17]: 84%; bioavailability [18]: 38%; half-life [19]: 22.3 h; half-life [20]: 20.5 h; Kp [21]: 23.2; Kp [22]: 23.2; Kp [23]: 22.7; inhibition [24]: Active; inhibition [25]: Dose-dependent effect; Ki [26]: 12.5 nM; EC50 [27]: > 10000 nM; Ki [28]: 1040 nM; Papp A→B [29]: 23 ×10⁻⁶ cm/s; fraction unbound [30]: 0.81; fraction unbound [31]: 0.83; clearance [32]: 36.7 mL/min/kg; Vd [33]: 19.9 L/kg; half-life [34]: 7.5 h; inhibition [35]: Active; pA2 [36]: 7.5; Kb [37]: 63.1 nM; Ki [38]: ≥ 10000 nM; inhibition (INH) [39]: Not Active; inhibition (INH) [40]: Not Active; half-life [41]: > 2 h; half-life [42]: > 2 h; half-life [43]: > 2 h; half-life [44]: > 2 h; Tmax [45]: 0.5 h; Tmax [46]: 2 h; Tmax [47]: 8 h; Cmax [48]: 5.03 µM; Cmax [49]: 1.25 µM; Cmax [50]: 4.91 µM; Cmax [51]: 7.07 µM; Cmax [52]: 3.9 µM
